Data taken from article PMC7790123 (Psychopharmacology, 2020).

How the values were obtained:
[1] = Drug concentration in free plasma and CSF after dosing; type: in vivo, rat; conditions: for Drug Concentration CSF: 15 mg/kg ip
Procedure, shortened: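 After 1 h acclimation, rats received vehicle or test compound, suspended in 0.1% Tween80, 0.1% silicone antifoam and 1% methylcellulose in water, given ip at 5 mL/kg. At 1 or 4 h, rats were anaesthetised with isoflurane and sampled. Blood was spun at 2000 g, 4°C, 10 min for plasma. CSF and plasma were stored at −80°C, then compound levels were measured by LC-MS/MS.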

COMT = target: T1, COMT (Rattus norvegicus, UniProt P22734); experiment: Frontal cortex microdialysis: DA, HVA and DOPAC in extracellular fluid; type: in vivo; conditions: 20 min samples for 2 h after dosing, vs vehicle
T1 sequence (P22734 44-264 limits assumed): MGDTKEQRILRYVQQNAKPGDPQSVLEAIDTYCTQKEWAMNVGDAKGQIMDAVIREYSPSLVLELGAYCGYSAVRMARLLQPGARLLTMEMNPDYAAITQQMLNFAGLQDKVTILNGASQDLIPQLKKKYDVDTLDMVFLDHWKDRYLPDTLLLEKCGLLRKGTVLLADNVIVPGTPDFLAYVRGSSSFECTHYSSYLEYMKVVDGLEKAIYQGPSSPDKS

rats = experiment: Attentional set-shifting task; type: in vivo, rat; conditions: 15 mg/kg ip, male rats, dosed 1 h before testing, vs vehicle
Procedure, shortened: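 Rats were handled 1 min at least three times in the week before testing. The test compound was suspended in 0.1% Tween80, 0.1% silicone antifoam and 1% methylcellulose in water and given ip at 5 mL/kg, 1 h before testing. Over four days: pre-habituation, habituation, training, then a single test of seven discriminations (SD, CD, CDR, ID, IDR, ED, EDR). The first four trials were unscored; criterion was six consecutive correct. Analysis: two-way repeated-measures ANOVA with Tukey post hoc.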

[2] = male, rat, plasma (free, unbound concentration), intraperitoneal, 15 mg/kg

Cc1ccc(C(=O)c2cc(O)c(O)c([N+](=O)[O-])c2)cc1 [Tolcapone, tolcapone]
Drug Concentration CSF ([1]; female rats, 4 h): BLQ | Drug Concentration CSF ([1]; male rats, 1 h): BLQ | Drug Concentration CSF ([1]; male rats, 4 h): BLQ | concentration at 4 h ([1]; female, rat, plasma (free, unbound concentration), intraperitoneal, 15 mg/kg): 10 nM | concentration at 1 h [1, 2]: 35 nM | concentration at 4 h [1, 2]: 4 nM | extracellular DOPAC concentration, frontal cortex (COMT): significantly increased DOPAC for the 40–120-min time points | extracellular HVA concentration, frontal cortex (COMT): significantly decreased HVA for the 40–120-min time points | ASST performance (trials to criterion), ED stage (rats): improved ED stage performance
